Screening results (PubChem BioAssay)
Apaf-1 inh – human Apaf-1 inhibition. inhibition, % at 20 µM. reconstituted apoptosome caspase-3 activity, DEVD-Rh110 fluorescence. O14727. 330,000 compounds, 0.71% hits; active means inhibition of at least 40% at 20 µM
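Material: reconstituted apoptosome with Apaf-1, cytochrome c, caspase-9, procaspase-3, dATP / Buffer or medium: pH 7.5 Hepes buffer with CHAPS, BSA, DTT / Also added: cytochrome c with DEVD-Rh110 / Schedule: compound with Apaf-1, dATP, procaspase-3 30 min, then 50 min reaction, room temperature / Technique: rhodamine 110 fluorescence at Ex 480/Em 540 nm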
PAFAH1B3 FP inh – blocks human PAF acetylhydrolase 1B catalytic subunit 3; inhibition, % at 3.39 µM; 340,000 compounds, 0.28% hits; recombinant PAFAH1B3, FP-rhodamine probe, fluorescence polarization; AID 492972;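 active means inhibition above the screen-wide average of all tested compounds plus 3 SD, cut at about 25% in these data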
Target sequence (Q15102 whole entry, looked up): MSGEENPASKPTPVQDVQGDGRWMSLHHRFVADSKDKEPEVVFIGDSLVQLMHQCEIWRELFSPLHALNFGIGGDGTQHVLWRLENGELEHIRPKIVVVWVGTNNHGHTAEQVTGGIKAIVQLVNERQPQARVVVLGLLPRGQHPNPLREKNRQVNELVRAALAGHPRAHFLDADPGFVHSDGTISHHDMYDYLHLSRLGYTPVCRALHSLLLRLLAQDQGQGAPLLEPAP
PAFAH2 FP inh – PAFAH2 (human) inhibition; inhibition, % at 3.39 µM; 340,000 compounds, 0.99% hits; Q99487; AID 492956; recombinant PAFAH2, FP-rhodamine activity probe, fluorescence polarization;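 active means inhibition above the mean over all tested compounds plus 3 SD, cut at about 30% in these data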;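 further: inhibitors block probe labeling of enzyme so polarization drops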
PREPL inhibitor – human PREPL enzyme inhibition. Q4J6C6. recombinant PREPL, fluorescence polarization activity-based probe. inhibition, % at 5.96 µM. 320,000 compounds, 0.68% hits
PAFAH1B2 inh – PAFAH1B2 (human) inhibition | recombinant PAFAH1B2, FP-rhodamine activity probe, fluorescence polarization | P68402 | inhibition, % at 3.39 µM | AID 492953 | 340,000 compounds, 1.2% hits;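 active means inhibition above the mean of all tested compounds plus 3 SD, cut at about 24% in these data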
Target sequence (P68402 whole entry, looked up): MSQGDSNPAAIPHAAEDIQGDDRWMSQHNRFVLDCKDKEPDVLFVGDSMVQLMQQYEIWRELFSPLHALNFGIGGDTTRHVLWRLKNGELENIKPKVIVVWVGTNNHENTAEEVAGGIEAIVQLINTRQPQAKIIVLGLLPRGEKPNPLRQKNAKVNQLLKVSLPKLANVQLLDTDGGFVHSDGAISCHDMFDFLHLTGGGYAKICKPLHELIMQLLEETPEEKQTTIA
pPAFAH inh – pPAFAH (human) enzyme inhibition; 330,000 compounds, 1.5% hits; inhibition, % at 3.39 µM; recombinant pPAFAH, FP-rhodamine probe fluorescence polarization; Q13093; AID 463082;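 active means inhibition above the mean inhibition across the screen plus 3 SD, cut at about 25% in these data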;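 further: inhibitors block binding of the rhodamine activity-based probe so polarization drops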
PREPL confirm – human PREPL inhibition, confirmation | shares compounds with PREPL inhibitor | recombinant PREPL, fluorescence polarization activity probe | inhibition, % at 5.96 µM | 2,000 compounds, 67% hits | AID 2803
pPAFAH confirm – pPAFAH (human) inhibition, confirmed. shares compounds with pPAFAH inh. recombinant pPAFAH, FP-Rh probe fluorescence polarization. inhibition, % at 3.39 µM. 2,300 compounds, 72% hits. AID 463230;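 active means mean inhibition of the triplicate above the hit cutoff set for the earlier primary screen, cut at about 25% in these data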
Apaf-1 inh conf – Apaf-1 inhibition, single-dose confirmed; inhibition, % at 20 µM; 1,800 compounds, 25% hits; reconstituted apoptosome, caspase-3 DEVD-Rh110 fluorescence; shares compounds with Apaf-1 inh; AID 504614;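 active means mean inhibition of at least 40% at 20 µM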
Rh110 interf inh – Rh110 signal interference in Apaf-1 inhibitor counter-screen; shares compounds with Apaf-1 inh; Rh110 fluorescence interference, quenched caspase reaction; activation (fluorescence interference), % at 20 µM; 1,800 tested, under 10 active; AID 504615;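 active means signal rise of 40% or more at 20 µM, treated as a fluorescence artifact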
Hits are given with their value; . = inactive; / = no result given. In the library only some 3.5% were active in any assay of this set; here they are far more common. Unless noted, no stated cut-off is given here; in the data, active means inhibition above about 43%; inactive means the rest.

SMILES | Apaf-1 inh | PAFAH1B3 FP inh | PAFAH2 FP inh | PREPL inhibitor | PAFAH1B2 inh | pPAFAH inh | pPAFAH confirm | others
CC(=O)c1ccc2c(c1)C1C(Cl)C(Sc3ccccc3[N+](=O)[O-])CC1C(C(=O)O)N2 (configuration not stated) | / | 30.8 | 41.8 | . | . | 54.1 | 27.4
S=C1NCCN1 | . | . | . | . | . | . | /
CCOc1ccc(N2C(=O)NC(=O)/C(=C\c3cc(OC)c(OC)cc3[N+](=O)[O-])C2=O)cc1 | . | . | . | . | . | . | /
O=C1NC(=O)N(Cc2ccco2)C(=O)/C1=C\c1cccn1CCOc1ccc(Cl)cc1 | . | . | . | . | 34.5 | 39.8 | .
O=c1[nH]c(=S)n(C2CC2)c(O)c1C=Nc1cccc(C(F)(F)F)c1 | . | . | . | . | . | . | /
CCOc1ccc(-n2c(O)c(C=Nc3ccc(N(CC)CC)cc3)c(=O)[nH]c2=O)cc1 | . | . | . | . | . | . | /
N#CC(=C(O)c1ccc(S(=O)(=O)N(CCCl)CCCl)cc1)c1nc2ccccc2[nH]1 | / | . | . | / | . | / | /
CCN(CC)C(=O)c1ccc(NC(=O)COC(=O)c2ccc(Cl)s2)cc1 | . | . | . | . | . | . | /
Clc1ccc(C[n+]2c(-c3ccccc3)cc(-c3ccccc3)cc2-c2ccccc2)cc1 | 52.2 | . | . | 71.0 | . | . | / | PREPL confirm=62.9
C[C@]12CC[C@H](O)CC1=CC(=O)C1C2CC[C@]2(C)C(=O)[C@H](O)CC12 (some centres not stated) | . | . | . | . | . | . | /
O=C(COC(=O)Cc1ccccc1)NC12CC3CC(CC(C3)C1)C2 | . | . | 54.8 | . | . | 35.3 | 41.3
Cc1ccc(-c2nc3ccccc3c(=O)n2-n2cccc2)cc1 | . | . | . | . | . | . | /
COc1ccccc1N1C(=O)NC(=O)/C(=C\c2cnn(-c3ccccc3)c2)C1=O | . | . | . | . | . | . | /
c1ccc2c(c1)[IH]c1ccccc1-2 | / | . | . | / | . | / | /
COc1ccc(N2C(=O)NC(=O)/C(=C/c3ccc([N+](=O)[O-])s3)C2=O)cc1 | . | / | / | . | / | 44.4 | 46.6
Cc1ccccc1N1CCN(C2CCCN(C(=O)Cc3c(C)noc3C)C2)CC1 (configuration not stated) | . | . | . | . | . | . | /
CCCCc1nc2ccccc2c(=O)n1-c1ccccc1O | . | . | . | 110.8 | . | . | / | PREPL confirm=.
CN1C(=O)/C(=C/c2cccn2-c2ccc3ccccc3c2)C(=O)NC1=S | . | . | 39.1 | . | 38.8 | 39.5 | .
CN/C=C(/Cl)P(=O)(OC(C)C)OC(C)C | . | . | . | . | . | . | /
CC[C@H](C)/C=C(C)/C=C/C1=CC2=C(Cl)C(=O)[C@](C)(OC(C)=O)C(=O)C2=CO1 | . | . | 40.1 | . | . | 67.4 | 87.1
COc1ccc(N2C(=O)NC(=O)/C(=C\c3ccc([N+](=O)[O-])s3)C2=O)cc1 | . | . | . | . | . | 37.5 | 35.0
CCN(CC)c1ccc(N=Cc2c(O)n(-c3ccccc3C)c(=O)[nH]c2=O)cc1 | . | . | . | . | . | 38.5 | .
NP(=O)(OCCCCc1ccccc1)Oc1ccccc1Cl (configuration not stated) | . | 45.6 | 30.6 | . | 98.7 | 70.5 | 74.3
O=C(C1CCN(c2nc3ccc(Br)cc3s2)CC1)N1CCC2(CC1)OCCO2 | . | . | . | . | . | 36.4 | 25.9
COc1cccc(-n2c(O)c(C=NCCN3CCNCC3)c(=O)[nH]c2=S)c1 | . | . | . | . | . | . | /
SMILES | Apaf-1 inh | PAFAH1B3 FP inh | PAFAH2 FP inh | PREPL inhibitor | PAFAH1B2 inh | pPAFAH inh | pPAFAH confirm | others
C=CCN1C(=O)NC(=O)/C(=C\c2ccc(-c3ccccc3[N+](=O)[O-])o2)C1=O | . | . | . | . | . | . | /
COCCCNP1(=O)OCC(C)([N+](=O)[O-])CO1 (configuration not stated) | / | . | . | / | . | / | /
CC1=C[C@@H]2c3cccc4[nH]cc(c34)C[C@H]2N(C)C1 | . | . | . | 57.8 | . | . | / | PREPL confirm=43.8
O=C(Cn1ncc2c3ccccc3n(Cc3cccc(Cl)c3)c2c1=O)N1CCC2(CC1)OCCO2 | . | . | . | . | . | 40.4 | 36.9
CCN(CC)c1ccc(N=Cc2c(O)n(-c3ccccc3)c(=O)[nH]c2=O)cc1 | . | . | . | . | . | 48.7 | .
O=c1[nH]c(=O)n(-c2ccc(Br)cc2)c(O)c1C=NCCN1CCCCC1 | . | . | . | . | . | . | /
O=c1[nH]c(=O)n(C2CCCCC2)c(O)c1C=Nc1ccc(N2CCOCC2)cc1 | . | . | . | . | . | . | /
CCOc1ccccc1-n1c(O)c(C=Nc2ccc(N(CC)CC)cc2)c(=O)[nH]c1=O | . | . | . | . | . | 43.6 | .
Cc1cccc(OCCn2cccc2/C=C2/C(=O)NC(=O)N(Cc3ccco3)C2=O)c1 | . | / | / | . | / | . | /
Oc1ccc(/C=N/NP(=S)(c2ccccc2)c2ccccc2)c(O)c1O | . | . | . | . | . | 41.3 | 63.0
C[C@@H]1C(=O)O[C@H]2[C@H](O)[C@]34[C@@H]5OC(=O)[C@]3(OC3OC(=O)[C@H](O)C34[C@H](C(C)(C)C)[C@@H]5O)[C@@]12O (some centres not stated) | / | . | . | / | . | / | /
O=[N+]([O-])c1ccccc1-c1cc(-c2ccccc2)cc(-c2ccccc2)[n+]1Cc1ccccc1Cl | 52.8 | / | / | 51.0 | / | . | / | PREPL confirm=49.3;Apaf-1 inh conf=.;Rh110 interf inh=.
O=c1[nH]c(=S)n(-c2ccc(Cl)cc2)c(O)c1C=Nc1ccc(N2CCOCC2)cc1 | . | . | . | . | . | 43.3 | .
O=C(O)c1cccc2c1NC(C(=O)O)C1CC(Sc3ccccc3[N+](=O)[O-])C(Cl)C21 (configuration not stated) | / | 49.2 | 81.7 | . | 30.8 | 95.7 | 78.8
COc1ccccc1N1C(=O)NC(=O)/C(=C/c2ccc([N+](=O)[O-])s2)C1=O | . | / | / | . | / | 51.2 | 41.8
C=CCSc1nc2c(c(-c3ccsc3)c1C#N)CN(C)CC2 | . | . | . | . | . | . | /
CCN(CC)c1ccc(N=Cc2c(O)[nH]c(=O)[nH]c2=O)cc1 | . | . | . | . | . | 45.4 | .
COc1ccc(N2C(=O)NC(=O)/C(=C/c3ccc(N4CCOCC4)cc3)C2=O)cc1 | . | / | / | . | / | . | /
